Assay results from ChEMBL document CHEMBL1135575, “Synthesis and structure-activity relationships of 3-aryloxindoles: a new class of calcium-dependent, large conductance potassium (maxi-K) channel openers with neuroprotective properties” (J Med Chem, 2002).
Values joined by “and” are separate entries in the source; they are usually repeats but may differ in a detail not shown here. Equal entries are not always repeated.

Columns and labels:
[1] = (§1) Effect on Maxi-K-Mediated outward current in Xenopus laevis oocytes expressing cloned mSlo maxi-K channels at 20 uM; type: functional, Oocyte
In short: (§2)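 Two-electrode voltage clamp on Xenopus oocytes expressing cloned mSlo. Steps of 500–750 ms ran from a holding potential of -60 to +140 mV in 20 mV increments, without and with compound at 20 μM in the chamber. Each experiment ended with 10 min of 50 nM iberiotoxin, and that residual current was subtracted. The IbTx-sensitive current is given as % of drug-free control, from at least five oocytes.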

[2] = as §1; type: functional, Mus musculus, Oocyte; in short: as §2
Rattus norvegicus [3] = species: Rattus norvegicus; experiment: Electrically stimulated [3H]-glutamate release in hippocampal slices; type: functional, Hippocampus
In short: (§3)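 Hippocampal wedges (350 μm) from male Sprague–Dawley rats were washed in Krebs buffer with adenosine deaminase. They were loaded with 5 μCi [3H]-glutamate for 30 min at 37 °C, then superfused and collected as 5 min fractions. Release was evoked by field stimulation (35 mA, 10 Hz, 2 ms pulses, 1 min) at fractions 3 (S1) and 13 (S2). Compound was present from 30 min before S2. Data are S2/S1 ratios, analysed by ANOVA with Newman–Keuls.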

Rattus norvegicus [4] = experiment: Brain level concentration after IV administration (4.6 mg/kg) in male rats at 0.25 hours; type: functional, organism-based
In short: (§4)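 Male Sprague–Dawley rats (ca. 225 g) got a tail-vein bolus of 2 mL/kg. Three animals per group were killed by CO2 at 0.25 and 2 h. Whole brain and blood were taken. Brain homogenates and plasma were extracted with CH3CN and assayed by HPLC with UV detection at 290 nm. Plasma is given in μg/mL and brain in μg/g wet weight, as mean ± SD.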

Rattus norvegicus [5] = experiment: Brain level concentration after IV administration (4.6 mg/kg) in male rats at 2 hours; type: functional, organism-based; in short: as §4
Rattus norvegicus [6] = experiment: Plasma level concentration after IV administration (4.6 mg/kg) in male rats at 0.25 hours; type: functional, organism-based; in short: as §4
Rattus norvegicus [7] = experiment: Plasma level concentration after IV administration (4.6 mg/kg) in male rats at 2 hours; type: functional, organism-based; in short: as §4
Rattus norvegicus [8] = experiment: Neocortical infarct volume after IV administration (2 hr post-MCAO) in 9 rats by method A at the dose 0.03 mg/kg; type: functional
In short: (§5)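 Left MCA was permanently occluded by a subtemporal approach in male SHR (240–350 g) under ketamine/xylazine, with temperature kept at 36–38 °C. A single tail-vein bolus was given 2 h after occlusion, in vehicle of 2% DMSO and 98% propylene glycol. At 24 h the brain was perfused with 3% TTC, incubated 30 min at 37 °C and fixed. Neocortical infarct volume (mm3) was measured by planimetry of 2 mm slices and reported as mean (SE) and % reduction versus vehicle.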

Rattus norvegicus [9] = experiment: Neocortical infarct volume after IV administration (2 hr post-MCAO) in 9 rats by method A at the dose 0.1 mg/kg; type: functional; in short: as §5
Rattus norvegicus [10] = experiment: Neocortical infarct volume after IV administration (2 hr post-MCAO) in 9 rats by method B at the dose 0.1 mg/kg; type: functional
Rattus norvegicus [11] = experiment: Neocortical infarct volume after intraperitoneal administration (2 hr post-MCAO) in 11 rats by method B at the dose level 10(mg/kg).; type: functional
In short: (§6)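 Permanent left MCA occlusion in male SHR (240–350 g) under ketamine/xylazine, at 36–38 °C. Compound was given intraperitoneally 2 h after occlusion in 2% DMSO/98% propylene glycol. At 24 h, infarcts were stained with 3% TTC perfusion, slices were cut at 2 mm, and neocortical infarct volume was measured by planimetry. Results are given as mean (SE) and % reduction versus vehicle from the same study.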

Rattus norvegicus [12] = experiment: Neocortical infarct volume after intraperitoneal administration (2 hr post-MCAO) in 11 rats by method B at the dose level 20(mg/kg).; type: functional; in short: as §6
Rattus norvegicus [13] = experiment: Neocortical infarct volume after IV administration (2 hr post-MCAO) in 9 rats by method B at the dose 0.01 mg/kg
Rattus norvegicus [14] = experiment: Neocortical infarct volume after intraperitoneal administration (2 hr post-MCAO) in 9 rats by method A at the dose 10 mg/kg
Rattus norvegicus [15] = experiment: Neocortical infarct volume after IV administration (2 hr post-MCAO) in 9 rats by method A at the dose 10.0 mg/kg; Toxic at 10.0% reduction level; details: in vivo
[16] = Effect on Maxi-K mediated outward current in Xenopus laevis oocytes expressing cloned mSlo maxi-K channels at 20 uM; type: functional, Mus musculus, Oocyte; in short: as §2
Rattus norvegicus [17] = species: Rattus norvegicus; experiment: Electrically stimulated [3H]glutamate release in hippocampal slices; type: functional, Hippocampus; in short: as §3
Rattus norvegicus [18] = experiment: Neocortical infarct volume after IV administration (2 hr post-MCAO) in 13 rats by method A at the dose 10.0 mg/kg; type: functional; in short: as §5
Rattus norvegicus [19] = experiment: Neocortical infarct volume after IV administration (2 hr post-MCAO) in 13 rats by method A at the dose 5.0 mg/kg; type: functional; in short: as §5
Rattus norvegicus [20] = experiment: Neocortical infarct volume after IV administration (2 hr post-MCAO) in 13 rats by method A at the dose 1.0 mg/kg; type: functional; in short: as §5

## O=C1Nc2cc(C(F)(F)F)ccc2C1(O)c1cc(F)ccc1O (configuration not stated)
[1]
  Increase: 97%

## Cc1ccc2c(c1)C(O)(c1cc(Cl)ccc1O)C(=O)N2 (configuration not stated)
[1]
  Increase: 100%

## Nc1cc(O)c(C2(O)C(=O)Nc3cc(C(F)(F)F)ccc32)cc1Cl (configuration not stated)
[2]
  Increase: 94%

## O=C1Nc2cc(C(F)(F)F)ccc2C1(O)c1cc(Br)ccc1O (configuration not stated)
[1]
  Increase: 89%

## O=C1Nc2cc(C(F)(F)F)cc(C(F)(F)F)c2C1(O)c1cc(Cl)ccc1O (configuration not stated)
[1]
  Increase: 127%

## O=C1Nc2cc(C(F)(F)F)ccc2C1(O)c1cccc(Cl)c1 (configuration not stated)
[1]
  Increase: 97%

## O=C1Nc2ccccc2C1c1cc(Cl)ccc1O (configuration not stated)
[1]
  Increase: 139%

## O=C1Nc2cc(C(F)(F)F)ccc2[C@@]1(O)c1cc(Cl)ccc1O
[1]
  Increase: 123%

## COc1ccc(Cl)cc1[C@]1(O)C(=O)Nc2cc(C(F)(F)F)ccc21 (stereo in doubt; (+)-7c)
[1]
  Increase: 117%

## O=C1Nc2cc(Cl)cc(Cl)c2C1(O)c1cc(Cl)ccc1O (configuration not stated)
[1]
  Increase: 117%

## O=C1Nc2ccc(C(F)(F)F)cc2C1(O)c1cc(Cl)ccc1O (configuration not stated)
[1]
  Increase: 108%

## Cc1ccc(O)c(C2(O)C(=O)Nc3cc(C(F)(F)F)ccc32)c1 (configuration not stated)
[1]
  Increase: 106%

## O=C1Nc2cc(C(F)(F)F)ccc2C1c1cc(Cl)ccc1O (racemic)
Rattus norvegicus [3]
  Control: 71%
Rattus norvegicus [4]
  Concentration: 2.4 µg/g
Rattus norvegicus [5]
  Concentration: 0.23 µg/g
Rattus norvegicus [6]
  Concentration: 3.3 µg/mL
Rattus norvegicus [7]
  Concentration: 0.28 µg/mL
Rattus norvegicus [8]
  Reduction: 18%
Rattus norvegicus [9]; 0.1 mg/kg
  Reduction: 9% and 0% and 6%
Rattus norvegicus [10]
  Reduction: 4% and 12%
Rattus norvegicus [11]
  Reduction: 24%
Rattus norvegicus [12]
  Reduction: 9%
[2]
  Increase: 164%
Rattus norvegicus [13]
  Increase: -7%
Rattus norvegicus [14]
  Reduction: 26%
Rattus norvegicus [15]
  Toxic: Toxic

## O=C1Nc2ccccc2C1(O)c1cc(Cl)ccc1O (configuration not stated)
[1]
  Increase: 95%

## COc1ccc(Cl)cc1C1(O)C(=O)Nc2cc(C(F)(F)F)ccc21 (racemic)
[1]
  Increase: 120%

## O=C1Nc2cc(C(F)(F)F)ccc2C1(O)c1cc(Cl)cc(I)c1O (configuration not stated)
[1]
  Increase: 124%

## COc1ccc(Cl)cc1[C@]1(O)C(=O)Nc2cc(C(F)(F)F)ccc21 (stereo in doubt; (-)-7c)
[1]
  Increase: 116%

## O=C1Nc2cc(C(F)(F)F)ccc2C1(O)c1cc(-c2ccccc2)ccc1O (configuration not stated)
[1]
  Increase: 106%

## O=C1Nc2cc(C(F)(F)F)ccc2C1(O)c1ccc(Cl)cc1O (configuration not stated)
[1]
  Increase: 93%

## COc1ccc(Cl)cc1C1(O)C(=O)Nc2ccc(C(F)(F)F)cc21 (configuration not stated)
[16]
  Increase: 109%

## O=C1Nc2cc(C(F)(F)F)ccc2C1(O)c1ccccc1 (configuration not stated)
[1]
  Increase: 87%

## CN1CCN(c2ccc(O)c(C3(O)C(=O)Nc4cc(C(F)(F)F)ccc43)c2)CC1 (configuration not stated)
[1]
  Increase: 91%

## COc1ccc(Cl)cc1C1C(=O)Nc2cc(C(F)(F)F)ccc21 (configuration not stated)
[1]
  Increase: 110%

## O=C1Nc2cc(C(F)(F)F)ccc2C1(O)c1cc(Cl)c(Cl)cc1O (configuration not stated)
[1]
  Increase: 107%

## O=C1Nc2cccc(C(F)(F)F)c2C1(O)c1cc(Cl)ccc1O (configuration not stated)
[1]
  Increase: 127%

## O=c1[nH]c2cc(C(F)(F)F)ccc2n1-c1cc(Cl)ccc1O
[1]
  Increase: 132%

## O=C1Nc2cc(C(F)(F)F)ccc2C1(O)c1ccccc1O (configuration not stated)
[1]
  Increase: 90%

## O=C1Nc2cc(C(F)(F)F)ccc2C1(O)c1cc(C(F)(F)F)ccc1O (configuration not stated)
[1]
  Increase: 130%

## Nc1ccc(C2(O)C(=O)Nc3cc(C(F)(F)F)ccc32)c(O)c1 (configuration not stated)
[2]
  Increase: 92%

## O=C1Nc2cc(C(F)(F)F)ccc2C1(O)c1cc(Cl)cc(Cl)c1O (configuration not stated)
[1]
  Increase: 108%

## O=C1Nc2cc(C(F)(F)F)ccc2C1(O)c1cc(I)ccc1O (configuration not stated)
[1]
  Increase: 107%

## O=C1Nc2ccc(F)cc2C1(O)c1cc(Cl)ccc1O (configuration not stated)
[1]
  Increase: 106%

## O=C1Nc2cc(C(F)(F)F)ccc2C1(O)c1ccc(C(F)(F)F)cc1O (configuration not stated)
[1]
  Increase: 108%

## O=C1Nc2cc(C(F)(F)F)ccc2C1(O)c1cc(Cl)ccc1O (racemic) [listing 1 of 2 here]
Rattus norvegicus [17]
  Control: 89% and 93%
Rattus norvegicus [18]
  Reduction: 4%
Rattus norvegicus [19]
  Reduction: 10%
Rattus norvegicus [9]
  Reduction: 4%
[1]
  Increase: 131%
Rattus norvegicus [20]
  Reduction: 10%

## O=C1Nc2cc(C(F)(F)F)ccc2C1(O)c1c(O)ccc2ccccc12 (configuration not stated)
[1]
  Increase: 116%

## O=C1Nc2cc(C(F)(F)F)ccc2C1(O)c1cc(Cl)ccc1O (single isomer, unassigned; (-))
[1]
  Increase: 141%

## O=C1Nc2cc(C(F)(F)F)ccc2C1(O)c1cc(Cl)ccc1O (racemic) [listing 2 of 2 here]
Rattus norvegicus [4]
  Concentration: 1.34 µg/g
Rattus norvegicus [5]
  Concentration: 0.87 µg/g
Rattus norvegicus [6]
  Concentration: 1.2 µg/mL
Rattus norvegicus [7]
  Concentration: 0.231 µg/mL

## O=C1Nc2cc(C(F)(F)F)ccc2C1(O)c1cccc(Cl)c1O (configuration not stated)
[1]
  Increase: 116%

## O=C1Nc2c(C(F)(F)F)cccc2C1(O)c1cc(Cl)ccc1O (configuration not stated)
[1]
  Increase: 122%

## COc1ccc(O)c(C2(O)C(=O)Nc3cc(C(F)(F)F)ccc32)c1 (configuration not stated)
[1]
  Increase: 81%

## O=C1Nc2ccc([N+](=O)[O-])cc2C1(O)c1cc(Cl)ccc1O (configuration not stated)
[1]
  Increase: 78%
